DNA FID counter: compounds displacing fluorescent DNA intercalator, primary screen, artefact control for HCV NS3 helicase inhibitor project, biochemical, FID fluorescence; inhibition, % at 7.9 µM; DNA fluorescent intercalator displacement; 290,000 compounds, 0.17% hits; in the data active means inhibition above about 37%;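 further: 0% = vehicle and 100% = reference compound; higher means more ethidium bromide displaced from hairpin DNA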
Kir21 block: inhibitors of mouse Kir2.1 inward-rectifier potassium channel; AID 1672, 2009; B-score at 10 µM; HEK293-Kir2.1, FluxOR thallium flux fluorescence; active compounds read low; 310,000 compounds, 0.85% hits;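 active means fluorescence ratio B-score at or below minus 3 SD of library scores, with starting-brightness B-score within 2 SD, cut at about -4.2 in these data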;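 further: channel flux triggered by added potassium and thallium sulfate stimulus; B-score of peak minus minimum fluorescence over baseline after thallium stimulus; more negative B-score means stronger Kir2.1 block with less thallium influx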
SR-BI HDL uptake: inhibitors of SR-BI mediated HDL lipid uptake, primary screen, ldlA[mSR-BI] cells, fluorescence, single point; ldlA[mSR-BI] CHO cells, DiI-HDL uptake fluorescence, 3 h; inhibition, % at 12.5 µM; 320,000 compounds, 0.96% hits;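 active means mean replicate inhibition of at least 70% and a set share of replicates each scoring 70 or more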;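 further: 0% = median of neutral control wells and 100% = median of positive control wells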
Target sequence (Q61009 whole entry, looked up): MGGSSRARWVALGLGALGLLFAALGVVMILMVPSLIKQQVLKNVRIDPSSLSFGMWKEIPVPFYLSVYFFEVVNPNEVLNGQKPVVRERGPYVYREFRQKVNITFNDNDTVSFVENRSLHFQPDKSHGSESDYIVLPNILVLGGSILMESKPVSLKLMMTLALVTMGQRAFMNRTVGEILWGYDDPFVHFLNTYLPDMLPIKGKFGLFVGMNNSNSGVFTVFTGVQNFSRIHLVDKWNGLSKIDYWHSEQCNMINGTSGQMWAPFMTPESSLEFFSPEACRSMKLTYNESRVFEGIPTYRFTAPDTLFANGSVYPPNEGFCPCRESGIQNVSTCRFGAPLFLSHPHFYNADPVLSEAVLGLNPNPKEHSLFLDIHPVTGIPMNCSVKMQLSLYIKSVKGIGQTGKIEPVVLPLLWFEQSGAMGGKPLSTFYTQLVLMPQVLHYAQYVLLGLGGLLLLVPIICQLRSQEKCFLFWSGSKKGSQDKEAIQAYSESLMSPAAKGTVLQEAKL
SR-BI uptake up: activators of SR-BI mediated DiI-HDL uptake, primary screen, ldlA[mSR-BI] CHO cells, DiI fluorescence. 3 h; 100 = double the neutral-control signal. activation, % at 12.5 µM. 320,000 compounds, 0.096% hits. AID 504775, 2011;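 active means mean replicate activation of at least 60% and every replicate at or above 60%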;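 further: 0% = median plate neutral-control signal and 100% = twice that signal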
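Test system: SR-BI-overexpressing, LDLR-lacking CHO cells. Measured by: DiI fluorescence, bottom read. Medium: Ham's F12 with 0.5% BSA, HEPES 25 mM, pH 7.4. Timing: 3 h uptake period with compound, 37 °C.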
TMEM16A inh: TMEM16A chloride channel inhibitors, primary screen, cell-based, HTS | Anoctamin-1 (Mus musculus), Q8BHY3 | normalized B-score (activity score, 25-100; higher = stronger inhibition) at 10 µM | 310,000 compounds, 1.2% hits | HEK293 TMEM16A/YFP iodide influx fluorescence, ionomycin;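 active means ratio plate-corrected score three or more library SD toward inhibition, starting fluorescence score within five deviations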;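 further: score derived from kinetic fluorescence span divided by baseline fluorescence per well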
ANO1 activ: TMEM16A chloride channel activators or potentiators, primary screen, cell-based, HTS. HEK293 TMEM16A/YFP-H148Q/I152L, iodide quench fluorescence; active compounds read low. B-score at 10 µM. 340,000 compounds, 0.3% hits. AID 623877, 2012;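 active means fluorescence-ratio B-score plate-corrected deviation score at least 3 library SD below zero, with starting fluorescence score within 5 deviations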;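 further: channel opened by trigger with iodide after compound preincubation; score built on the fluorescence ratio of max minus min over baseline; more negative score means more quench and so TMEM16A activation or potentiation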
Active calls of the source: *; i = inactive; nt = no result given. A selection: hits, their analogues and other compounds. The true share with any hit is near 3%.

SMILES | DNA FID counter | Kir21 block | SR-BI HDL uptake | SR-BI uptake up | TMEM16A inh | ANO1 activ
C#CCOCCOCCOCCNc1nc(N2CCN(C(=O)[C@H](CCCCN)n3cc([C@@H](N)C(C)CC)nn3)CC2)nc(N2CCN(C(=O)[C@H](Cc3ccc(O)cc3)n3cc([C@@H](N)CC(C)C)nn3)CC2)n1 (stereo partly specified) | 49* | 0.13 | 24 | -24 | i | i
CCCCCCNC(=O)N[C@H](C(=O)NCCC[C@H]1CN2C(=NC[C@H]2C)N1CCC(c1ccccc1)c1ccccc1)C(C)O (stereo partly specified) | nt | nt | -11 | 11 | i | i
CC(=O)Nc1scc(C)c1-c1nc2ccccc2s1 | -5 | -0.62 | 51 | -51 | i | i
O=C(COC(=O)c1ccc(O)cc1)Nc1cccc(S(=O)(=O)NC2=NCCC2)c1 | nt | nt | -2 | 2 | nt | -31*
CC(C)CCC[C@@H](C)[C@H]1CC[C@H]2[C@@H]3C(=O)C=C4C[C@@H](O)CC[C@]4(C)[C@H]3CC[C@]12C | nt | -1 | 23 | -23 | i | i
COc1ccc(C(=O)NNc2ccccc2)cc1 | -3 | -0.64 | -3 | 3 | i | i
Cc1cc(C)c2c(N)c(C(=O)N/N=C/c3ccccc3)sc2n1 | 1 | 1 | 51 | -51 | i | i
CN(C)S(=O)(=O)c1cccc(NC(=O)c2ccc(COc3ccccc3)cc2)c1 | -10 | 0.16 | 45 | -45 | 25* | i
C=CCN(C(=O)C1=NN(C2CCS(=O)(=O)C2)C(=O)CC1)c1nc(-c2ccc([N+](=O)[O-])cc2)cs1 (stereo unspecified) | -19 | -0.8 | 61 | -61 | i | -4.7*
CCOC(=O)C1=C(CN2CCCCCC2)NC(=O)NC1c1ccc2c(c1)OCO2 (stereo unspecified) | 10 | 0.06 | 58 | -58 | i | i
CN(C)C/C=C/C(O)(c1ccccc1)c1ccccc1 | -1 | 0.19 | -4 | 4 | i | i
Cc1cc(/C=N/NC(=O)c2cccc([N+](=O)[O-])c2)c(C)n1-c1ccc(Cl)cc1Cl | -9 | 0.35 | 89* | -89 | i | i
COc1cccc(/C=C2\SC(=S)N(CCCC(=O)N(CCO)c3ccccc3)C2=O)c1 | -48 | 0.04 | -7 | 7 | i | i
COc1cc(OC)c2cc(C(=O)N/N=C/c3ccccc3O)[nH]c2c1 | -12 | 0.74 | 123* | -123 | i | i
C=CCN1C(=O)C2C(C(=O)NC3CCCC3)C3(C)C=CC2(O3)C1C(=O)NC1CCCC1 (stereo unspecified) | -4 | 0.83 | -10 | 10 | i | i
CCOC(=O)N1CCc2c(sc(NC(=O)c3ccc(Cl)s3)c2C(N)=O)C1 | 1 | nt | nt | nt | 100* | nt
Cc1ccc(NC(=O)CN(C)C(=O)COC(=O)CNS(=O)(=O)c2ccc(Br)cc2Cl)cc1 | -34 | -0.23 | -14 | 14 | i | -8.1*
Cc1onc(-c2ccccc2)c1C(=O)Nc1sc2c(c1C#N)CCC(C)C2 (stereo unspecified) | -14 | 1.2 | 72* | -72 | i | i
CCCc1sc(N/N=C/c2ccccn2)nc1-c1ccc(Br)cc1 | -1 | 0.22 | 72* | -72 | i | i
CN(CCCCCCCCCCN(C)C(=O)Oc1cccc([N+](C)(C)C)c1)C(=O)Oc1cccc([N+](C)(C)C)c1 | nt | nt | -10 | 10 | i | i
O=C(NCc1ccccn1)C1CCN(Cc2cnn(-c3ccccc3)c2-n2cccc2)CC1 | 1 | 0.03 | -7 | 7 | i | i
O=C(Nc1ccc(Nc2ccncc2)cc1)c1ccc([N+](=O)[O-])cc1 | 23 | -0.4 | -5 | 5 | i | -6.1*
CCCOc1ccc(OCCOCCNCc2ccccc2)cc1 | 7 | -2.9 | 8 | -8 | i | i
O=C1c2ccc(-c3ccc(Cl)c(C(F)(F)F)c3)cc2S(=O)(=O)c2cccc(C(=O)N3CCN(c4ccc(Cl)cn4)CC3)c21 | nt | nt | 91* | -91 | nt | i
Cc1ccc(SC[C@H](C)CN2CC[C@H](C)CCC2=O)cc1 | -42 | -4.7* | -28 | 28 | i | i
N#Cc1ccccc1NC(=O)C1SC(=Nc2ccccc2)C(C(=O)Nc2ccc(Cl)cc2)=C1N (stereo unspecified) | 1 | 0.93 | 108* | -108 | i | i
